Assay results taken from publication PMC12377187 (RSC Advances, 2025).
Read-outs that look alike come from different tables or passages of the source.

What was measured:
[1] = system: MDA-MB-231 – human breast cancer cell line; experiment: MTT cytotoxicity, MDA-MB-231 cell line; assay type: cell-based; details: MDA-MB-231, 72 h, read-out: IC50 MDA-MB-231
Method in brief: (§1)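 Cells seeded at 5000 per well in Eagle's MEM with 10% fetal calf serum, 2 mM L-glutamine, penicillin and streptomycin, then pre-incubated 24 h at 37 °C, 5% CO2. A concentration series of test compound in DMSO, with a reference drug, was applied for 72 h. MTT added for 4 h at 37 °C, formazan dissolved in ethanol, OD read at 570 nm. Inhibition calculated against blank and control absorbances.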

[2] = system: RD – rhabdomyosarcoma cell line; experiment: MTT cytotoxicity, RD cell line; assay type: cell-based; details: 72 h
Method in brief: as §1

[3] = system: SW620 cell line; details: cited from earlier work
[4] = system: HT-29 cell line; details: cited from earlier work
[5] = Rhabdomyosarcoma cell, read-out: IC50 RD, MTT, 72 h, mean ± SD
[6] = read-out: IC50 RD, MTT, mean ± SD

| SMILES | IC50 [1] [µM] | IC50 [2, 5] [µM] | IC50 [2, 6] [µM] | inhibitory activity against SW620 [3] [%] | inhibitory activity against HT-29 [4] [%] |
| --- | --- | --- | --- | --- | --- |
| CN(C)c1ccc(C=Nn2c(-c3ccccc3)nc3ccc(Cl)cc3c2=O)cc1 [Compound 8, 6-Chloro-3-((4-(dimethylamino)benzylidene)amino)-2-phenyl-4(3H)-quinazolone] | 101 ± 3.75 | 198 ± 18.9 |  |  |  |
| COc1cccc(C=Nn2c(-c3ccccc3)nc3ccc(Cl)cc3c2=O)c1 [Compound 18, 6-Chloro-3-((3-methoxybenzylidene)amino)-2-phenyl-4(3H)-quinazolone] | 329 ± 47.2 | 84.8 ± 9.35 |  |  |  |
| O=c1c2cc(Cl)ccc2nc(-c2ccccc2)n1N=Cc1ccc(F)cc1 [Compound 4, 6-Chloro-3-((4-fluorobenzylidene)amino)-2-phenyl-4(3H)-quinazolone] | 21.6 ± 1.11 | 235 ± 8.29 |  |  |  |
| O=c1c2cc(Cl)ccc2nc(-c2ccccc2)n1N=Cc1ccco1 [Compound 15, 6-Chloro-3-((furan-2-ylmethylene)amino)-2-phenyl-4(3H)-quinazolone] | 56.6 ± 5.37 | 38.6 ± 1.07 |  |  |  |
| O=c1c2cc(Cl)ccc2nc(-c2ccccc2)n1N=Cc1ccc(Cl)c(Cl)c1 [Compound 3, 6-Chloro-3-((3,4-dichlorobenzylidene)amino)-2-phenyl-4(3H)-quinazolone] | 91.5 ± 1.47 | 246 ± 24.3 |  |  |  |
| O=c1c2cc(Cl)ccc2nc(-c2ccccc2)n1N=Cc1cccc(O)c1 [Compound 9, 6-Chloro-3-((3-hydroxybenzylidene)amino)-2-phenyl-4(3H)-quinazolone] | 84.4 ± 1.26 | 254 ± 14.2 |  |  |  |
| COc1ccc(C=Nn2c(-c3ccccc3)nc3ccc(Cl)cc3c2=O)cc1O [Compound 20, 6-Chloro-3-((3-hydroxy-4-methoxybenzylidene)amino)-2-phenyl-4(3H)-quinazolone] | 198 ± 13.3 | 48.1 ± 3.97 |  |  |  |
| O=c1c2cc(Cl)ccc2nc(-c2ccccc2)n1N=Cc1ccccc1 [Compound 21, 3-(Benzylideneamino)-6-chloro-2-phenyl-4(3H)-quinazolone] | 121 ± 9.35 | 143 ± 12.7 |  |  |  |
| O=c1c2cc(Cl)ccc2nc(-c2ccccc2)n1N=Cc1ccc2c(c1)OCO2 [Compound 6, 3-((Benzo[d][1,3]dioxol-5-ylmethylene)amino)-6-chloro-2-phenyl-4(3H)-quinazolone] | 10.6 ± 0.67 | 50 to 55 | 54.5 ± 0.81 |  |  |
| O=c1c2cc(Cl)ccc2nc(-c2ccccc2)n1N=Cc1cccnc1 [Compound 14, 6-Chloro-2-phenyl-3-((pyridin-3-ylmethylene)amino)-4(3H)-quinazolone] | 262 ± 43.9 | 136 ± 17 |  |  |  |
| O=c1[nH]cc(F)c(=O)[nH]1 [fluorouracil] |  |  |  | 57.3 | 34.1 |
| COc1ccc(C=Nn2c(-c3ccccc3)nc3ccc(Cl)cc3c2=O)cc1OC [Compound 13, 6-Chloro-3-((3,4-dimethoxybenzylidene)amino)-2-phenyl-4(3H)-quinazolone] | 139 ± 4.04 | 130 ± 10.4 |  |  |  |
| O=c1c2cc(Cl)ccc2nc(-c2ccccc2)n1N=Cc1ccc(Cl)cc1Cl [Compound 11, 6-Chloro-3-((2,4-dichlorobenzylidene)amino)-2-phenyl-4(3H)-quinazolone] | 99.4 ± 1.76 | 251 ± 25.5 |  |  |  |
| CCOc1ccc(C=Nn2c(-c3ccccc3)nc3ccc(Cl)cc3c2=O)cc1 [Compound 17, 6-Chloro-3-((4-ethoxybenzylidene)amino)-2-phenyl-4(3H)-quinazolone] | 194 ± 8.83 | 376 ± 8.08 |  |  |  |
| O=c1c2cc(Cl)ccc2nc(-c2ccccc2)n1N=Cc1ccccc1Cl [Compound 12, 6-Chloro-3-((2-chlorobenzylidene)amino)-2-phenyl-4(3H)-quinazolinone] | 321 ± 51.8 | 126 ± 6.2 |  |  |  |
| O=c1c2cc(Cl)ccc2nc(-c2ccccc2)n1N=Cc1ccc(Br)cc1O [Compound 7, 3-((4-Bromo-2-hydroxybenzylidene)amino)-6-chloro-2-phenyl-4(3H)-quinazolone] | 8.79 ± 0.34 | 50 to 55 | 51.6 ± 1.19 |  |  |
| O=c1c2cc(Cl)ccc2nc(-c2ccccc2)n1N=Cc1c(F)cccc1Cl [Compound 5, 6-Chloro-3-((2-chloro-6-fluorobenzylidene)amino)-2-phenyl-4(3H)-quinazolone] | 148 ± 5.64 | 14.7 ± 0.68 |  |  |  |
| O=c1c2cc(Cl)ccc2nc(-c2ccccc2)n1N=Cc1ccccc1O [Compound 19, 6-Chloro-3-((2-hydroxybenzylidene)amino)-2-phenyl-4(3H)-quinazolone] | 37.5 ± 0.63 | 51.1 ± 0.99 |  |  |  |
| CCOc1ccc(C=Nn2c(-c3ccccc3)nc3ccc(Cl)cc3c2=O)cc1O [Compound 10, 6-Chloro-3-((4-ethoxy-3-hydroxybenzylidene)amino)-2-phenyl-4(3H)-quinazolone] | 85.5 ± 2.32 | 430 ± 72.9 |  |  |  |
| O=c1c2cc(Cl)ccc2nc(-c2ccccc2)n1N=Cc1ccc([N+](=O)[O-])cc1 [Compound 2, 6-Chloro-3-((4-nitrobenzylidene)amino)-2-phenyl-4(3H)-quinazolone] | 104 ± 3.63 | 151 ± 2.06 |  |  |  |
| O=c1c2cc(Cl)ccc2nc(-c2ccccc2)n1N=Cc1cccc([N+](=O)[O-])c1 [Compound 16, 6-Chloro-3-((3-nitrobenzylidene)amino)-2-phenyl-4(3H)-quinazolone] | 301 ± 27.1 | 82.3 ± 1.99 |  |  |  |
| CC(=O)O[C@H]1C(=O)[C@@]2(C)[C@H]([C@H](OC(=O)c3ccccc3)[C@]3(O)C[C@H](OC(=O)[C@H](O)[C@@H](NC(=O)c4ccccc4)c4ccccc4)C(C)=C1C3(C)C)[C@]1(OC(C)=O)CO[C@@H]1C[C@@H]2O [PTX, paclitaxel, reference compound] | 0.04 ± 0.02 | 0.58 ± 0.01 |  |  |  |
